Legend:
CRBP1 [1] = target: T1, CRBP1 (Homo sapiens, UniProt P09455); assay: Fluorescence atROL-replacing; assay type: binding; settings: for binding to CRBP1: fluorescence titration of holo-CRBP1, 0–10 μM range for O-1918
T1 sequence (P09455 1-135): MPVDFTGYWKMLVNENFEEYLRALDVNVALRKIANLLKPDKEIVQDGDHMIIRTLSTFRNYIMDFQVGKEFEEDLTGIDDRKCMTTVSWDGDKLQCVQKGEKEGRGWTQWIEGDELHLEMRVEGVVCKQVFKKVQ

RDH5 = target: T2, RDH5 (Bos taurus, UniProt Q27979); assay: 11-cis-retinol oxidation assay in RPE microsomes; assay type: biochemical; settings: bovine RPE microsomes preincubated with 10–50 μM
T2 sequence (Q27979 1-318): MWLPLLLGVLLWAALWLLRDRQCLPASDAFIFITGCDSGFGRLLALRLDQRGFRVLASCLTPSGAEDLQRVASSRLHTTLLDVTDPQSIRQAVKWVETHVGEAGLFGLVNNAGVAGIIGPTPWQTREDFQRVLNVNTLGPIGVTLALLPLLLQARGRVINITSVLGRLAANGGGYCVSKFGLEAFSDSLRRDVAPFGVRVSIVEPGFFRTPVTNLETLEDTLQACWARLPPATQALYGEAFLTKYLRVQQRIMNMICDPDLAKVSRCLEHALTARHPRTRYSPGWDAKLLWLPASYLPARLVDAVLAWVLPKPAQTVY
In short: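 Bovine RPE microsomes (~100 μg total protein) preincubated with 10–50 μM test compound (1:1 to 1:5 molar excess) in 20 mM Tris/HCl pH 8.0, 1% BSA, 20 μM NAD+. 11-cis-Retinol (10 μM) added; 30 °C, 10 min. Stopped with methanol containing 40 mM hydroxylamine, 15 min RT. Hexane extract run on normal-phase HPLC (isocratic 10% ethyl acetate/hexane), detected at 325 nm.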

[2] = Detection and quantification of abn-CBD in the ocular tissues; assay type: in vivo, Balb/cJ mice
In short: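 Balb/cJ mice (5–8 weeks, dark-adapted ≥24 h) given a single i.p. 15 mg kg−1 dose. At 1–15 h mice were anaesthetised with ketamine and PBS-perfused. Eyes homogenised in PBS/methanol with 100 pmol deuterated test-compound internal standard, then hexane-extracted, dried and redissolved in ethanol. Quantified by LC/MS on a C18 column (70–100% methanol/water over 10 min), positive-mode ESI ion trap.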

[3] = test system: light-induced retinal damage; assay: Bright light-induced retinal degeneration; assay type: in vivo, Balb/cJ mice; settings: IP injection 1.5 h prior to light; OCT and histology a week later
CRBP2 = target: T3, CRBP2 (Homo sapiens, UniProt P50120); assay: Fluorescence-binding assay with CRBP2
T3 sequence (P50120 1-134): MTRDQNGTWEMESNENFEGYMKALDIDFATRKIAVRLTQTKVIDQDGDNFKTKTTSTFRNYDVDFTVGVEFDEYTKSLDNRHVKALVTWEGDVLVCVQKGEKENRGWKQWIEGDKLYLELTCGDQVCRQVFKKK

LRAT = target: T4, LRAT (Bos taurus, UniProt Q9BGL2); assay: Retinol esterification assay in RPE microsomes; assay type: biochemical; settings: bovine RPE microsomes preincubated with 10–50 μM
T4 sequence (Q9BGL2 1-230): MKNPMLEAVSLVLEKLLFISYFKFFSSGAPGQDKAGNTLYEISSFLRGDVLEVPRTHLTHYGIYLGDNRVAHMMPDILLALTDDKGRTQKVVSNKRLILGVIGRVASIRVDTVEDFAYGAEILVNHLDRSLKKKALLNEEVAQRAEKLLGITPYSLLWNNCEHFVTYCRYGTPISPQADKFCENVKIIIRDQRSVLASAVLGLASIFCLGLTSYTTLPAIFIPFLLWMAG
In short: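 UV-treated bovine RPE microsomes (~100 μg total protein) in 20 mM Tris/HCl pH 7.4, 1 mM DTT, 1% BSA. Test compound (10, 20 or 50 μM) added before atROL (final 10 μM). Initial rate taken after 5 min at RT, quenched with methanol, extracted with hexane. Normal-phase HPLC (isocratic 10% ethyl acetate/hexane, 325 nm). Retinyl esters quantified against synthetic standards.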

cannabinoid receptor 1 = settings: cited from earlier work
[4] = test system: visual cycle retinoid flow; assay: Visual chromophore regeneration after flash; assay type: in vivo, Balb/cJ mice; settings: 0.25 mg of compound 1.5 h prior to flash bleaching 75% of rhodopsin
In short: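 Dark-adapted (≥24 h) Balb/cJ mice given 0.25 mg test compound or DMSO 1.5 h before a flash bleaching 75% of rhodopsin. Kept dark, euthanised 1 min–8 h later; eyes frozen in liquid nitrogen. Under dim red light, eyes homogenised in 40 mM hydroxylamine in PBS/methanol (20 min RT), then hexane-extracted. Normal-phase HPLC (step ethyl acetate/hexane gradient) read at 325 and 360 nm, quantified against standards; n = 4, mean ± sd.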

rodents = settings: previous studies of wound healing, vasodilation, diabetes; cited from earlier work
CRBP3 = target: T5, CRBP3 (Homo sapiens, UniProt P82980); assay: Co-crystallization / X-ray structure of CRBP3 with ligand; assay type: binding; settings: crystal structure PDB 6E5W
T5 sequence (P82980 1-135): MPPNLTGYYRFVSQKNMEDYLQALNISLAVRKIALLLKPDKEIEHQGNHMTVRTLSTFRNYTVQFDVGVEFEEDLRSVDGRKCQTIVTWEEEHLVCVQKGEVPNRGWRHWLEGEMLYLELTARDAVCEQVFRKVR
In short: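 Apo-CRBP3 (8 mg mL−1) preincubated 15 min with 300 μM test compound. Drops made from 1 μL protein plus 1 μL 0.2 M sodium malonate pH 5.0, 20% PEG 3350 (w/v). Grown by sitting-drop vapour diffusion at RT.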

RPE65 = RPE65 (Bos taurus, UniProt Q28175); assay: RPE65 isomerization activity assay in RPE microsomes; assay type: biochemical; settings: bovine RPE microsomes preincubated with 10–50 μM
In short: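 UV-bleached bovine RPE microsomes were the RPE65 source, reacting in the presence of CRALBP. Microsomes preincubated with 10–50 μM test compound (1:1 to 1:5 molar excess). Reaction started with atROL (final 10 μM) and run at 30 °C for 30 min. Products extracted with hexane and analysed by normal-phase HPLC.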

CRBP4 = target: T6, CRBP4 (Homo sapiens, UniProt Q96R05); assay: Co-crystallization / X-ray structure of CRBP4 with ligand; assay type: binding; settings: crystal structure PDB 6E6K
T6 sequence (Q96R05 1-134): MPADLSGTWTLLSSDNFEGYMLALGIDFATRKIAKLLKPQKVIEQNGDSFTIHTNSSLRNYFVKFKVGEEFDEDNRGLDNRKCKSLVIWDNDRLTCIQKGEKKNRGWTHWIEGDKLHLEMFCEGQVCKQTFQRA
In short: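 CRBP4 purified with a final 0–0.5 M NaCl gradient in 10 mM Tris/HCl pH 8.0, then concentrated to 6 mg mL−1. Protein preincubated with test compound. Crystallised in 0.2 M NaCl, 0.1 M BisTris pH 6.5, 25% PEG 3350 (w/v) by sitting-drop vapour diffusion at RT.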

[5] = test system: recovery of visual sensitivity; assay: Scotopic full-field ERG recovery after photobleach; assay type: in vivo, Balb/cJ mice; settings: 30 mg/kg; ERG 4 h after flash bleaching ~50% of visual pigment
cannabinoid receptor 2 = settings: cited from earlier work
CRBP1 [6] = settings: read-out: affinity for atROL; cited from earlier work

RPE65, sequence (Q28175 whole entry): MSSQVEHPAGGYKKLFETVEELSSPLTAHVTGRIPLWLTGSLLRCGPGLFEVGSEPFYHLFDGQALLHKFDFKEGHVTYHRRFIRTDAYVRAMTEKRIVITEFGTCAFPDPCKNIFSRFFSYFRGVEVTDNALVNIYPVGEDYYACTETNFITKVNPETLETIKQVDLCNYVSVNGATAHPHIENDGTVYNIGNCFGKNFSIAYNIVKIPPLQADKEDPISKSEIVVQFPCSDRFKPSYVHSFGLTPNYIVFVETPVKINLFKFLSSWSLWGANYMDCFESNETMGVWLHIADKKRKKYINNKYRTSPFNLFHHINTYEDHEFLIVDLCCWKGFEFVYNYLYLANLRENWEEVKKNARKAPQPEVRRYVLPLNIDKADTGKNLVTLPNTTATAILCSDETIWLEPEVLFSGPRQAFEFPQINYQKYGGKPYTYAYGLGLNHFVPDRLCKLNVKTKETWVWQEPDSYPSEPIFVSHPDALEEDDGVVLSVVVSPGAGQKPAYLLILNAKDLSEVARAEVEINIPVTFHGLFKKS

C=C(C)[C@@H]1CCC(C)=CC1c1c(O)cc(C)cc1O (stereo partly drawn) [CBDO, 5-methyl-2-[(6R)-3-methyl-6-prop-1-en-2-ylcyclohex-2-en-1-yl]benzene-1,3-diol]
Ki (CRBP1 [1]): ~1700 nM | fold increase of the Ki value (CRBP1 [1]; further increase relative to abn-CBDO): 6.3 fold

C=C(C)[C@@H]1CCC(C)=C[C@H]1c1c(OC)cc(C)cc1OC [O-1918, 1,3-dimethoxy-5-methyl-2-[(1R,6R)-3-methyl-6-prop-1-en-2-ylcyclohex-2-en-1-yl]benzene]
binding to CRBP1 (CRBP1 [1]): abolished the meaningful binding

C=C(C)[C@@H]1CCC(C)=C[C@H]1c1c(O)cc(O)cc1CCCCC [abn-CBD, 4-[(1R,6R)-3-Methyl-6-prop-1-en-2-ylcyclohex-2-en-1-yl]-5-pentylbenzene-1,3-diol]
effect on RDH5 enzymatic activity (RDH5): did not cause a measurable decline | half-life ([2]; Balb/cJ, mouse, eye (PBS-perfused, homogenised), ip, 15 mg/kg): ~7 h | time of maximum ocular level after the injection ([2]; single IP dose 15 mg kg^−1): 2 h | maximum ocular level ([2]; single IP dose 15 mg kg^−1, PBS-perfused mouse eyes): 58 pmol/eye | protection against light-induced retinal damage [3]: largely protected against the light-induced retinal damage | interaction with CRBP2 (CRBP2): absence of interaction | effect on LRAT enzymatic activity (LRAT): did not cause a measurable decline | Ki (CRBP1 [1]): ~67 nM | interaction with cannabinoid receptor 1 (cannabinoid receptor 1): does not interact | atROL level during chromophore regeneration [4]: transient accumulation of atROL | rate of 11-cis-retinal regeneration [4]: noticeably slower | rate of all-trans-retinal clearance vs control [4]: no differences | toxicity in rodents (rodents): did not report toxicity | binding to CRBP3 (CRBP3): bind abn-CBD similarly to CRBP1 | effect on RPE65 enzymatic activity (RPE65): did not cause a measurable decline | binding to CRBP4 (CRBP4): bind abn-CBD similarly to CRBP1 | recovery of a-wave and b-wave amplitudes after light illumination [5]: slower | interaction with cannabinoid receptor 2 (cannabinoid receptor 2): does not interact

C=C(C)[C@@H]1CCC(C)=C[C@H]1c1c(C)cc(O)cc1O [abn-CBDO, 5-methyl-4-[(1R,6R)-3-methyl-6-prop-1-en-2-ylcyclohex-2-en-1-yl]benzene-1,3-diol]
apparent affinity lowered compared with abn-CBD (CRBP1 [1]; fold change of Ki vs abn-CBD): 4.3 times

CC1=C(/C=C/C(C)=C/C=C/C(C)=C/CO)C(C)(C)CCC1 [atROL, all-trans-retinol]
Ki (CRBP1 [1]): ~34 nM | Kd (CRBP1 [6]): < 1 nM

C=C(C)[C@H]1CC=C(C)CC1 [limonene]
binding to CRBP1 (CRBP1 [1]): did not observe limonene interacting

From article PMC6420351 (ACS chemical biology, 2019)
